Measurements published in ChEMBL document CHEMBL2375238, “Synthesis and biological evaluation of oleanolic acid derivatives as PTP1B inhibitors” (Eur J Med Chem, 2013).

Tests used:
[1] = target: T1, Tyrosine-protein phosphatase non-receptor type 1 (Homo sapiens) (UniProt P18031); assay: Inhibition of PTP1B (unknown origin) expressed in Escherichia coli expression system using p-nitrophenyl phosphate as substrate assessed as release of p-nitrophenol at 10 ug/mL incubated for 10 mins prior to substrate addition measured after 30 mins relative to control
T1 sequence (whole entry): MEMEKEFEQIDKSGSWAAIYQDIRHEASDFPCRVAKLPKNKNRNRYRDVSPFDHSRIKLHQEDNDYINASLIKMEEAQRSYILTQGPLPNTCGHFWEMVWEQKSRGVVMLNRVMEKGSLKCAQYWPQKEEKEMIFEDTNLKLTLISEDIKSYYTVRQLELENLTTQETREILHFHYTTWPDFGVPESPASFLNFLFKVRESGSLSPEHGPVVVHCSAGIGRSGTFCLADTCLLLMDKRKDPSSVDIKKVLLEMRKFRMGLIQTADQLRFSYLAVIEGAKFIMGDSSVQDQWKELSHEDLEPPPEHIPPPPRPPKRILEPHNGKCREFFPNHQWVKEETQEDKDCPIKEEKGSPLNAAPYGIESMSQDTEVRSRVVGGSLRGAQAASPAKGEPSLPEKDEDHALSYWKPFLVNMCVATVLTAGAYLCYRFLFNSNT
Method in brief: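 Native PTP1B was expressed in E. coli, purified, and diluted in 25 mM HEPES, 50 mM NaCl, 2.5 mM EDTA, 0.1% BSA, pH 7.2. Compounds were dissolved in DMSO and preincubated with enzyme in buffer A (50 mM HEPES, 2.5 mM EDTA, pH 7.0) for 10 min at 37 °C. pNPP was then added for 30 min at 37 °C.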

[2] = test system: 3T3-L1; assay: Insulin sensitizing activity in mouse 3T3L1 cells assessed as increase in glucose uptake at 10 ug/mL after 50 hrs […] relative to control; type: functional
Method in brief: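 3T3-L1 cells were grown in high-glucose DMEM with 10% FBS and, at 90% confluence, differentiated with insulin, dexamethasone and IBMX. After 4 days they were replated, grown 2 days, then made insulin-resistant with low insulin and high dexamethasone for 4 days. Compounds were given in high-glucose medium for 50 h. Supernatant glucose was measured by kit at OD 490 nm, against normal and insulin-resistant controls, in duplicate or triplicate.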

[3] = target: T2, Tyrosine-protein phosphatase non-receptor type 1 (Homo sapiens, UniProt P18031); assay: Inhibition of PTP1B (unknown origin) expressed in Escherichia coli expression system using p-nitrophenyl phosphate as substrate assessed as release of p-nitrophenol incubated for 10 mins prior to substrate addition measured after 30 mins
T2 sequence (P18031 whole entry): T1 sequence (whole entry)
Method in brief: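 Native PTP1B purified from E. coli, diluted in 25 mM HEPES, 50 mM NaCl, 2.5 mM EDTA, 0.1% BSA, pH 7.2; inhibitors in DMSO. Enzyme and inhibitor preincubated at 37 °C in 50 mM HEPES, 2.5 mM EDTA, pH 7.0. pNPP then added; stopped after 30 min with 2 M Na2CO3; A405 read. Inhibition from OD against blank and no-inhibitor controls; means of three experiments.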

[4] = target: Tyrosine-protein phosphatase non-receptor type 1 (Homo sapiens) (UniProt P18031); details: 100 ug/mL

Compound | Imax [1] | Activity [2] | IC50 [3] | Imax [4]
CC(=O)N[C@H]1[C@H]([C@H](O)[C@H](O)CO)O[C@](O[C@H]2CC[C@]3(C)[C@H]4CC=C5[C@@H]6CC(C)(C)CC[C@]6(C(=O)NCCCCCC(=O)O)CC[C@@]5(C)[C@]4(C)CC[C@H]3C2(C)C)(C(=O)O)C[C@@H]1O | 69% | 10.31% | – | –
COC(=O)CCCCCNC(=O)[C@]12CCC(C)(C)C[C@H]1C1=CC[C@@H]3[C@@]4(C)CC[C@H](O[C@H]5O[C@H](C(=O)O)[C@@H](O)[C@H](O)[C@@H]5O)C(C)(C)[C@@H]4CC[C@@]3(C)[C@]1(C)CC2 | 98.6% | – | 1.91 µM | –
COC(=O)CCCCCNC(=O)[C@]12CCC(C)(C)C[C@H]1C1=CC[C@@H]3[C@@]4(C)CC[C@H](O)C(C)(C)[C@@H]4CC[C@@]3(C)[C@]1(C)CC2 | 4.89% | – | – | –
COC(=O)CCCCCNC(=O)[C@]12CCC(C)(C)C[C@H]1C1=CC[C@@H]3[C@@]4(C)CC[C@H](O[C@]5(C(=O)OC)C[C@H](O)[C@@H](NC(C)=O)[C@H]([C@H](O)[C@H](O)CO)O5)C(C)(C)[C@@H]4CC[C@@]3(C)[C@]1(C)CC2 | 56% | 9.54% | – | –
COC(=O)CCCCCNC(=O)[C@]12CCC(C)(C)C[C@H]1C1=CC[C@@H]3[C@@]4(C)CC[C@H](O[C@@H]5O[C@H](C(=O)O)[C@@H](O)[C@H](O)[C@H]5O)C(C)(C)[C@@H]4CC[C@@]3(C)[C@]1(C)CC2 | 11.8% | – | – | –
COC(=O)CCCCCNC(=O)[C@]12CCC(C)(C)C[C@H]1C1=CC[C@@H]3[C@@]4(C)CC[C@H](O[C@H]5O[C@H](CO)[C@@H](O)[C@H](O)[C@@H]5O)C(C)(C)[C@@H]4CC[C@@]3(C)[C@]1(C)CC2 | 1.52% | – | – | –
COC(=O)CCCCCNC(=O)[C@]12CCC(C)(C)C[C@H]1C1=CC[C@@H]3[C@@]4(C)CC[C@H](O[C@@H]5O[C@H](C(=O)OC)[C@@H](O)[C@H](O)[C@H]5O)C(C)(C)[C@@H]4CC[C@@]3(C)[C@]1(C)CC2 | 36.7% | 28.29% | – | –
SODIUM ORTHOVANAD | – | – | – | 100%
C[C@@H]1O[C@@H](O[C@H]2CC[C@]3(C)[C@H]4C[C@H](O)[C@]56OC(=O)[C@@]7(CCC(C)(C)C[C@H]75)CC[C@@]6(C)[C@]4(C)CC[C@H]3C2(C)C)[C@@H](O)[C@H](O)[C@@H]1O | -1.55% | – | – | –
COC(=O)CCCCCNC(=O)[C@]12CCC(C)(C)C[C@H]1C1=CC[C@@H]3[C@@]4(C)CC[C@H](O[C@@H]5O[C@@H](C)[C@@H](O)[C@@H](O)[C@@H]5O)C(C)(C)[C@@H]4CC[C@@]3(C)[C@]1(C)CC2 | 1.91% | – | – | –
CC1(C)CC[C@@]23CC[C@]4(C)[C@@](OC2=O)([C@@H]3C1)[C@@H](O)C[C@@H]1[C@@]2(C)CC[C@H](O[C@H]3O[C@H](CO)[C@@H](O)[C@H](O)[C@@H]3O)C(C)(C)[C@@H]2CC[C@]14C | 2.9% | – | – | –
CC1(C)CC[C@@]23CC[C@]4(C)[C@@](OC2=O)([C@@H]3C1)[C@@H](O)C[C@@H]1[C@@]2(C)CC[C@H](O[C@@H]3O[C@H](CO)[C@@H](O[C@@H]5O[C@H](CO)[C@H](O)[C@H](O)[C@H]5O)[C@H](O)[C@H]3O)C(C)(C)[C@@H]2CC[C@]14C | 2.55% | – | – | –
CC1(C)CC[C@]2(C(=O)NCCCCCC(=O)O)CC[C@]3(C)C(=CC[C@@H]4[C@@]5(C)CC[C@H](O[C@H]6O[C@H](C(=O)O)[C@@H](O)[C@H](O)[C@@H]6O)C(C)(C)[C@@H]5CC[C@]43C)[C@@H]2C1 | 64.8% | 3.91% | 16.1 µM | –
CC1(C)CC[C@]2(C(=O)NCCCCCC(=O)O)CC[C@]3(C)C(=CC[C@@H]4[C@@]5(C)CC[C@H](O[C@@H]6O[C@H](CO)[C@@H](O)[C@H](O)[C@H]6O)C(C)(C)[C@@H]5CC[C@]43C)[C@@H]2C1 | 57.6% | 6.11% | – | –
COC(=O)CCCCCNC(=O)[C@]12CCC(C)(C)C[C@H]1C1=CC[C@@H]3[C@@]4(C)CC[C@H](O[C@H]5O[C@H](C(=O)OC)[C@@H](O)[C@H](O)[C@@H]5O)C(C)(C)[C@@H]4CC[C@@]3(C)[C@]1(C)CC2 | 81.9% | 39.18% | 12.2 µM | –
CC1(C)CC[C@]2(C(=O)NCCCCCC(=O)O)CC[C@]3(C)C(=CC[C@@H]4[C@@]5(C)CC[C@H](O[C@@H]6O[C@H](CO)[C@@H](O[C@@H]7O[C@H](CO)[C@H](O)[C@H](O)[C@H]7O)[C@H](O)[C@H]6O)C(C)(C)[C@@H]5CC[C@]43C)[C@@H]2C1 | 83.7% | 39.13% | 9.21 µM | –
CC1(C)CC[C@@]23CC[C@]4(C)[C@@](OC2=O)([C@@H]3C1)[C@@H](O)C[C@@H]1[C@@]2(C)CC[C@H](O[C@@H]3O[C@H](C(=O)O)[C@@H](O)[C@H](O)[C@H]3O)C(C)(C)[C@@H]2CC[C@]14C | 16.1% | – | – | –
CC1(C)CC[C@@]23CC[C@]4(C)[C@@](OC2=O)([C@@H]3C1)[C@@H](O)C[C@@H]1[C@@]2(C)CC[C@H](O[C@@H]3O[C@H](CO)[C@@H](O)[C@H](O)[C@H]3O)C(C)(C)[C@@H]2CC[C@]14C | 6% | – | – | –
CC1(C)CC[C@]2(C(=O)NCCCCCC(=O)O)CC[C@]3(C)C(=CC[C@@H]4[C@@]5(C)CC[C@H](O[C@@H]6O[C@H](C(=O)O)[C@@H](O)[C@H](O)[C@H]6O)C(C)(C)[C@@H]5CC[C@]43C)[C@@H]2C1 | 72% | 21.52% | 0.56 µM | –
CC1(C)CC[C@]2(C(=O)NCCCCCC(=O)O)CC[C@]3(C)C(=CC[C@@H]4[C@@]5(C)CC[C@H](O)C(C)(C)[C@@H]5CC[C@]43C)[C@@H]2C1 | 14.3% | – | – | –
COC(=O)CCCCCNC(=O)[C@]12CCC(C)(C)C[C@H]1C1=CC[C@@H]3[C@@]4(C)CC[C@H](O[C@@H]5O[C@H](CO)[C@@H](O[C@@H]6O[C@H](CO)[C@H](O)[C@H](O)[C@H]6O)[C@H](O)[C@H]5O)C(C)(C)[C@@H]4CC[C@@]3(C)[C@]1(C)CC2 | 3.87% | – | – | –
COC(=O)CCCCCNC(=O)[C@]12CCC(C)(C)C[C@H]1C1=CC[C@@H]3[C@@]4(C)CC[C@H](O[C@@]5(C(=O)OC)C[C@H](O)[C@@H](NC(C)=O)[C@H]([C@H](O)[C@H](O)CO)O5)C(C)(C)[C@@H]4CC[C@@]3(C)[C@]1(C)CC2 | 8.34% | -7.74% | – | –
COC(=O)CCCCCNC(=O)[C@]12CCC(C)(C)C[C@H]1C1=CC[C@@H]3[C@@]4(C)CC[C@H](O[C@@H]5O[C@H](CO)[C@@H](O)[C@H](O)[C@H]5O)C(C)(C)[C@@H]4CC[C@@]3(C)[C@]1(C)CC2 | 5.82% | – | – | –
CN(CCOc1ccc(CC2SC(=O)NC2=O)cc1)c1ccccn1 (stereo not given) [ROSIGLITAZONE] | – | 100% | – | –
CC1(C)CC[C@]2(C(=O)NCCCCCC(=O)O)CC[C@]3(C)C(=CC[C@@H]4[C@@]5(C)CC[C@H](O[C@H]6O[C@H](CO)[C@@H](O)[C@H](O)[C@@H]6O)C(C)(C)[C@@H]5CC[C@]43C)[C@@H]2C1 | 57% | 57.55% | – | –
CC1(C)CC[C@@]23CC[C@]4(C)[C@@](OC2=O)([C@@H]3C1)[C@@H](O)C[C@@H]1[C@@]2(C)CC[C@H](O[C@H]3O[C@H](C(=O)O)[C@@H](O)[C@H](O)[C@@H]3O)C(C)(C)[C@@H]2CC[C@]14C | 3.72% | – | – | –
CC(=O)N[C@H]1[C@H]([C@H](O)[C@H](O)CO)O[C@@](O[C@H]2CC[C@]3(C)[C@H]4CC=C5[C@@H]6CC(C)(C)CC[C@]6(C(=O)NCCCCCC(=O)O)CC[C@@]5(C)[C@]4(C)CC[C@H]3C2(C)C)(C(=O)O)C[C@@H]1O | 46% | -16.69% | – | –
C[C@@H]1O[C@@H](O[C@H]2CC[C@]3(C)[C@H]4CC=C5[C@@H]6CC(C)(C)CC[C@]6(C(=O)NCCCCCC(=O)O)CC[C@@]5(C)[C@]4(C)CC[C@H]3C2(C)C)[C@@H](O)[C@H](O)[C@@H]1O | 63.2% | 59.58% | – | –
